According to ChEMBL document CHEMBL4024746, “Nonpyrogenic Molecular Adjuvants Based on norAbu-Muramyldipeptide and norAbu-Glucosaminyl Muramyldipeptide: Synthesis, Molecular Mechanisms of Action, and Biological Activities in Vitro and in Vivo” (J Med Chem, 2017):
The source made the active and inactive calls. The rule behind the calls is not given here.

Key:
[1] = molecular target: Nucleotide-binding oligomerization domain-containing protein 2 (Homo sapiens) (UniProt Q9HC29); experiment: Agonist activity at human NOD2 receptor expressed in mouse Raw-Blue reporter cells at 10 uM after 48 hrs by SEAP reporter gene assay; format: cell-based
Chain of Nucleotide-binding oligomerization domain-containing protein 2 (Homo sapiens) (Q9HC29 whole entry, the tested form may be a part): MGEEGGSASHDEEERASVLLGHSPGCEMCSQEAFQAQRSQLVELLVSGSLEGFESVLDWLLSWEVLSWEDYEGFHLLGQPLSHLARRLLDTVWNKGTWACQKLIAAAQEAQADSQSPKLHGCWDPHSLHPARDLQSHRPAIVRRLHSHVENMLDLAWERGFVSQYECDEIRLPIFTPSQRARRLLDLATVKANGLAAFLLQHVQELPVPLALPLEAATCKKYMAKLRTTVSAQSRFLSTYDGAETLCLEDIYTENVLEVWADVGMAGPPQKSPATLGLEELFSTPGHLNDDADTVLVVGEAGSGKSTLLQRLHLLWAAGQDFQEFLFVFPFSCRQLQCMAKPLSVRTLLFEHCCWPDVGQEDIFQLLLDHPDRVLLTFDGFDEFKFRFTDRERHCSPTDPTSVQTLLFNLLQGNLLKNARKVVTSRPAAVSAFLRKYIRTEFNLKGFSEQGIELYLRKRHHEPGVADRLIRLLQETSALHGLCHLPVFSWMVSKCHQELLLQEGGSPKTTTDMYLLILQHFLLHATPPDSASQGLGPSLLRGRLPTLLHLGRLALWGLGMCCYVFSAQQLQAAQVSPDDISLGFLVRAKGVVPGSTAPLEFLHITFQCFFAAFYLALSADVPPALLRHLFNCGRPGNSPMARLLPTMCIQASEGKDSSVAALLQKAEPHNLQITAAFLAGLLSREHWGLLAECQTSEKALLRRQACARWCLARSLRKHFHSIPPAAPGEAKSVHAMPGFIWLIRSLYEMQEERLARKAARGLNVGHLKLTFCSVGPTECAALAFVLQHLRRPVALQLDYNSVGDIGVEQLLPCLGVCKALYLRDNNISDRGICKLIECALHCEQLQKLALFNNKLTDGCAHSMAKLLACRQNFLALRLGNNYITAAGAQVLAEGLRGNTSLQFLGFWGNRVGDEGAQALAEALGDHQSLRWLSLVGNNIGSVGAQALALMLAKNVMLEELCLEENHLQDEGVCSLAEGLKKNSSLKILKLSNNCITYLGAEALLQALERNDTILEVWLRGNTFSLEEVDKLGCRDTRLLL
Method in brief: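 RAW 264.7-derived RAW-Blue cells carrying an NF-κB/AP-1-inducible SEAP reporter, exposed to compounds at 10 μM for 48 h. Colorimetric SEAP read-out at 650 nm. MDP serves as positive control. ANOVA with Dunnett's test versus untreated cells and versus MDP.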

[2] = molecular target: Nucleotide-binding oligomerization domain-containing protein 2 (Homo sapiens) (UniProt Q9HC29); experiment: Agonist activity at human NOD2 receptor expressed in mouse Raw-Blue reporter cells at 10 uM after 24 hrs in presence of GSK717 by SEAP reporter gene assay
[3] = molecular target: Nucleotide-binding oligomerization domain-containing protein 2 (Homo sapiens) (UniProt Q9HC29); experiment: Agonist activity at human NOD2 receptor expressed in mouse Raw-Blue reporter cells at 10 uM after 48 hrs in presence of gefitinib by SEAP reporter gene assay; format: cell-based
[4] = molecular target: NACHT, LRR and PYD domains-containing protein 3 (Homo sapiens, UniProt Q96P20); experiment: Agonist activity at NLRP3 in human […] cells assessed as induction of LPS-induced IL-1beta secretion by HEK-Blue reporter cell based assay
Chain of NACHT, LRR and PYD domains-containing protein 3 (Q96P20 whole entry, the tested form may be a part): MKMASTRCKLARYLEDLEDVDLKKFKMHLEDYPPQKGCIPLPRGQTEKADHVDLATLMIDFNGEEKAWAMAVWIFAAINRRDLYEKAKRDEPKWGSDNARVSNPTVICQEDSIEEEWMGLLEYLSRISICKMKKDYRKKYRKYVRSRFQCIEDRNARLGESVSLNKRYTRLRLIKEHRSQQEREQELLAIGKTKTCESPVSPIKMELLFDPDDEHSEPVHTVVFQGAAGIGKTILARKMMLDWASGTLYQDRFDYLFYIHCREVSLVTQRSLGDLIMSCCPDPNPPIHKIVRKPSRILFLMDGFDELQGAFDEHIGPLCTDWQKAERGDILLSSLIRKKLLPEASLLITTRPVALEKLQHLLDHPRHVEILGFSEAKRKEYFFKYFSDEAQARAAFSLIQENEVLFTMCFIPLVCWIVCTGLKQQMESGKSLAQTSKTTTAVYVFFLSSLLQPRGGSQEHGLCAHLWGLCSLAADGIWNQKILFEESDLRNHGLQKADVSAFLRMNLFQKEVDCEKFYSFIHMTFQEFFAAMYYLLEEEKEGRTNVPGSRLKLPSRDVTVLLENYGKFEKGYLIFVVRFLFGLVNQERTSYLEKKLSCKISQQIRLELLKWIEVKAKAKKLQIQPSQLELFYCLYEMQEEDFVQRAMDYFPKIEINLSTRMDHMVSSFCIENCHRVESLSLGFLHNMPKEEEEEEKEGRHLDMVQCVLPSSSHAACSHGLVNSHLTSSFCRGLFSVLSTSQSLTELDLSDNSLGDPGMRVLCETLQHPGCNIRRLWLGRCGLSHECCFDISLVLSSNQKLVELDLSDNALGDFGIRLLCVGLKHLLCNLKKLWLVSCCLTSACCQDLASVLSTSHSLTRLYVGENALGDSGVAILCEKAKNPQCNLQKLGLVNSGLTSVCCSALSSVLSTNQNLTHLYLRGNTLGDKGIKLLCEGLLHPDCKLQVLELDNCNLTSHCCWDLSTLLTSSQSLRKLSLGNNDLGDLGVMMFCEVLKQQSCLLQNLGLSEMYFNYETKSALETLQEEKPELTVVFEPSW
Method in brief: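 THP1-Null cells stimulated with compounds; mature IL-1β released is detected with HEK-Blue IL-1β cells through SEAP reporter activity in the supernatant, read colorimetrically with QUANTI-Blue. ATP serves as positive standard. Untreated HEK-Blue IL-1β cells serve as negative control; comparison by ANOVA with Dunnett's test.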

[5] = tested on: Oryctolagus cuniculus; experiment: Toxicity in New Zealand albino rabbit assessed as skin irritation at 100 nmol/kg, sc using liposomal formulation measured up to 2 months post dose; format: organism-based; conditions: in vivo
[6] = tested on: Oryctolagus cuniculus; experiment: Pyrogenic activity in Chinchilla rabbit assessed as change in maximum body temperature at 100 nmol/kg, iv using micellar foemulation measured at 30 mins time intervals; format: toxicity, organism-based; conditions: in vivo, 0.5 h
Method in brief: (§1)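 Standard rabbit pyrogenicity test, three animals per group, iv or modified sc application of free (micellar) or liposomal formulations. Maximum temperature rise (+ΔTmax) summed per group; sum below 1.1 °C classed as nonpyrogenic. Temperature followed a further 24 h for delayed pyrogenicity.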

[7] = tested on: Mus musculus; experiment: Immuno-stimulatory activity in ICR mouse assessed as induction of GM-progenitor cell proliferation in serum at […], sc using liposomal formulation measured after 6 hrs; format: functional, organism-based
Method in brief: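 Female ICR mice, 3 months old, four per group, given liposomal preparations sc at 100 nmol per dose in 200 μL. Serum collected 6 h later and added to cultured granulocyte–monocyte progenitors. GM-CFU colonies counted, with serum-free cells as baseline. Dunnett's test is used versus the infusion-solution control.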

[8] = tested on: Oryctolagus cuniculus; experiment: Toxicity in New Zealand albino rabbit assessed as behavioral changes at 100 nmol/kg, sc using liposomal formulation measured up to 2 months post dose; format: organism-based; conditions: in vivo
[9] = molecular target: T1, Nucleotide-binding oligomerization domain-containing protein 1 (Homo sapiens) (UniProt Q9Y239); experiment: Agonist activity at human NOD1 receptor expressed in HEK-Blue reporter cells at 10 uM after 48 hrs by SEAP reporter gene assay; format: cell-based
T1 sequence (whole entry): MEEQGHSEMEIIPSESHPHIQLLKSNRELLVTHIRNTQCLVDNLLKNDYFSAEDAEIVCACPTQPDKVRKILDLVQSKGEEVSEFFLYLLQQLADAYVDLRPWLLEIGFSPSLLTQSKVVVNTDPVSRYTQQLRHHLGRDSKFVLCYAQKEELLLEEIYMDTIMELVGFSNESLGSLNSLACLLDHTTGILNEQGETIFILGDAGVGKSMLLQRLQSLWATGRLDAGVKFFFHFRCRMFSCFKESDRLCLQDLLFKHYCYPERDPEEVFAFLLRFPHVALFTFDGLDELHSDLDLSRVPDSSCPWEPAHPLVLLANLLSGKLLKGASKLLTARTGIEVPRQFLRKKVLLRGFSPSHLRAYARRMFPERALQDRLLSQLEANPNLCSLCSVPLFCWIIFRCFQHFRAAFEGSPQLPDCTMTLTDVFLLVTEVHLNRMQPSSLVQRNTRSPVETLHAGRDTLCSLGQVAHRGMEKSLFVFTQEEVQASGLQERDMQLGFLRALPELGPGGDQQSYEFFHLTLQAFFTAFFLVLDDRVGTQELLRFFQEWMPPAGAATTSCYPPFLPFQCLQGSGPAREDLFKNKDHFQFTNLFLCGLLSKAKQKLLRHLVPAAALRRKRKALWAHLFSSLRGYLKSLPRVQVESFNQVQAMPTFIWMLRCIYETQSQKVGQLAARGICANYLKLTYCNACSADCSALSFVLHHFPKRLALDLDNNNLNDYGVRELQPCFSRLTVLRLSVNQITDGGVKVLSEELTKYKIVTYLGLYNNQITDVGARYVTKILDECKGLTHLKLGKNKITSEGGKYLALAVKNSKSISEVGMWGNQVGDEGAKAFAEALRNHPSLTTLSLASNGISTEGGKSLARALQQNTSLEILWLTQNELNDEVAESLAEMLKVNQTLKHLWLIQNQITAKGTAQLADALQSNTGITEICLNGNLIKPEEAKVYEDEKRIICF
Method in brief: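 HEK293 cells cotransfected with human NOD1 and an NF-κB/AP-1-inducible SEAP reporter, exposed to compounds at 10 μM for 48 h. SEAP is read at 650 nm with QUANTI-Blue. Diaminopimelic acid derivatives serve as NOD1 positive controls. Dunnett's test is used versus untreated cells.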

[10] = tested on: Oryctolagus cuniculus; experiment: Toxicity in Chinchilla rabbit assessed as behavioral changes at 100 nmol/kg, iv using micellar formulation measured up to 2 months post dose; format: organism-based; conditions: in vivo
[11] = tested on: Oryctolagus cuniculus; experiment: Toxicity in Chinchilla rabbit assessed as weight loss at 100 nmol/kg, iv using micellar formulation measured up to 2 months post dose; format: organism-based; conditions: in vivo
[12] = tested on: Oryctolagus cuniculus; experiment: Toxicity in New Zealand albino rabbit assessed as necrosis at site of application at 100 nmol/kg, sc using liposomal formulation measured up to 2 months post dose; format: organism-based; conditions: in vivo
[13] = tested on: Oryctolagus cuniculus; experiment: Toxicity in Chinchilla rabbit assessed as necrosis at site of application at 100 nmol/kg, iv using micellar formulation measured up to 2 months post dose; format: organism-based; conditions: in vivo
[14] = tested on: Oryctolagus cuniculus; experiment: Pyrogenic activity in New Zealand albino rabbit assessed as change in maximum body temperature at 100 nmol/kg, sc using liposomal formulation measured at 30 mins time intervals for 9 to 24 hrs (reference value: 0.2 degC); format: toxicity, organism-based; conditions: in vivo; method in brief: as §1
[15] = tested on: Oryctolagus cuniculus; experiment: Toxicity in New Zealand albino rabbit assessed as weight loss at 100 nmol/kg, sc using liposomal formulation measured up to 2 months post dose; format: organism-based; conditions: in vivo
[16] = tested on: Oryctolagus cuniculus; experiment: Toxicity in Chinchilla rabbit assessed as skin irritation at 100 nmol/kg, iv using micellar formulation measured up to 2 months post dose; format: organism-based; conditions: in vivo

SMILES | Activity [1] | Activity [2] | Activity [3] | Activity [4] | Activity [5] | deltaT [6] | Activity [7] | Activity [8] | Activity [9] | Activity [10] | Activity [11] | Activity [12] | Activity [13] | deltaT [14] | Activity [15] | Activity [16]
CCCCCCCCCCCCCCCCCC(=O)OC[C@H]1OC(O)[C@H](NC(C)=O)[C@@H](O[C@H](C)C(=O)N[C@@H](C)C(=O)N[C@H](CCC(=O)O)C(N)=O)[C@@H]1O (some centres not stated) | Active | inactive | inactive | – | – | – | – | – | – | – | – | – | – | – | – | –
CCCCCCCCCCCCCCCCCC(=O)NCCCC[C@H](NC(=O)CC[C@@H](NC(=O)[C@H](CC)NC(=O)CO[C@H]1[C@H](O)[C@@H](CO)OC(O)[C@@H]1NC(C)=O)C(N)=O)C(=O)O (some centres not stated) | Active | inactive | inactive | Active | Non-Toxic | 0.4 °C | Active | Non-Toxic | inactive | Non-Toxic | Non-Toxic | Non-Toxic | Non-Toxic | 0.5 °C | Non-Toxic | Non-Toxic
CCCCCCCCCCCCCCCCCC(=O)OC[C@H]1OC(O)[C@H](NC(C)=O)[C@@H](OCC(=O)N[C@@H](CC)C(=O)N[C@H](CCC(=O)O)C(N)=O)[C@@H]1O (some centres not stated) | Active | inactive | inactive | Active | Non-Toxic | 0.6 °C | Active | Non-Toxic | inactive | Non-Toxic | Non-Toxic | Non-Toxic | Non-Toxic | 0.6 °C | Non-Toxic | Non-Toxic
CCCCCCCCCCCCCCC(CCCCCCCCCCCCCC)C(=O)NCCCC[C@H](NC(=O)CC[C@@H](NC(=O)[C@H](CC)NC(=O)CO[C@H]1[C@H](O[C@@H]2O[C@H](CO)[C@@H](O)[C@H](O)[C@H]2NC(C)=O)[C@@H](CO)OC(O)[C@@H]1NC(C)=O)C(N)=O)C(=O)O (some centres not stated) | Active | inactive | inactive | Active | Non-Toxic | 0.4 °C | Active | Non-Toxic | inactive | Non-Toxic | Non-Toxic | Non-Toxic | Non-Toxic | 0.5 °C | Non-Toxic | Non-Toxic
CCCCCCCCCCCCCCC(CCCCCCCCCCCCCC)C(=O)OC[C@H]1OC(O)[C@H](NC(C)=O)[C@@H](OCC(=O)N[C@@H](CC)C(=O)N[C@H](CCC(=O)O)C(N)=O)[C@@H]1O (some centres not stated) | Active | inactive | inactive | Active | Non-Toxic | 0.6 °C | Active | Non-Toxic | inactive | Non-Toxic | Non-Toxic | Non-Toxic | Non-Toxic | 0.5 °C | Non-Toxic | Non-Toxic
CCCCCCCCCCCCCCCCCC(=O)NCCCC[C@H](NC(=O)CC[C@@H](NC(=O)[C@H](CC)NC(=O)CO[C@H]1[C@H](O[C@@H]2O[C@H](CO)[C@@H](O)[C@H](O)[C@H]2NC(C)=O)[C@@H](CO)OC(O)[C@@H]1NC(C)=O)C(N)=O)C(=O)O (some centres not stated) | Active | inactive | inactive | Active | Non-Toxic | 0.5 °C | Active | Non-Toxic | inactive | Non-Toxic | Non-Toxic | Non-Toxic | Non-Toxic | 0.4 °C | Non-Toxic | Non-Toxic
CCCCCCCCCCCCCCCCCC(=O)N[C@H]1[C@H](O[C@H]2[C@H](OCC(=O)N[C@@H](CC)C(=O)N[C@H](CCC(=O)O)C(N)=O)[C@@H](NC(C)=O)C(O)O[C@@H]2CO)O[C@H](CO)[C@@H](O)[C@@H]1O (some centres not stated) | Active | inactive | inactive | Active | Non-Toxic | 0.5 °C | Active | Non-Toxic | inactive | Non-Toxic | Non-Toxic | Non-Toxic | Non-Toxic | 0.4 °C | Non-Toxic | Non-Toxic
Nc1ncnc2c1ncn2[C@@H]1O[C@H](COP(=O)(O)OP(=O)(O)OP(=O)(O)O)[C@@H](O)[C@H]1O [ADENOSINE TRIPHOSPHATE] | – | – | – | Active | – | – | – | – | – | – | – | – | – | – | – | –
C[C@H](N)C(=O)N[C@H](CCC(=O)NC12CC3CC(CC(C3)C1)C2)C(N)=O | inactive | – | – | – | – | – | – | – | – | – | – | – | – | – | – | –
C[C@H](NC(=O)[C@@H](C)O[C@H]1[C@H](O)[C@@H](CO)OC(O)[C@@H]1NC(=O)CO)C(=O)N[C@H](CCC(=O)O)C(N)=O (some centres not stated) | Active | – | – | – | – | – | – | – | – | – | – | – | – | – | – | –
